Published values of several laboratories.
Protocols differ between the studies behind these lines.
Organism: Plasmodium falciparum
Effect on: parasite growth

SMILES | assay | system | conditions | IC50
Cc1cccc(C(=O)O)c1NC(=O)c1cccc(-c2ccccc2)c1 | resazurin | NF54 | 48 h, gametocyte | 665 nM
CC[C@@H](C)[C@H]1O[C@@H](c2c(O)c(-c3ccccc3)cn(O)c2=O)[C@H](C)C[C@@H]1C |  | W2 | 72 h, drug-resistant strain, blood stage | 0.2 µg/mL
CO[C@H]1C[C@@H](C[C@H](C)[C@H]2CC(=O)[C@@H](C)/C=C(\C)[C@H](O)[C@H](OC)C(=O)[C@@H](C)C[C@@H](C)/C=C/C=C/C=C(\C)[C@H](OC)C[C@H]3CC[C@H](C)[C@](O)(O3)C(=O)C(=O)N3CCCC[C@@H]3C(=O)O2)CC[C@@H]1OCCO (racemic) | SYBR Green |  | blood stage | 1250 nM
C[C@@H]1CC[C@H]2[C@@H](C)C(=O)O[C@@H]3O[C@@]4(C)CC[C@@H]1[C@]32OO4 |  | W2 | drug-resistant strain, blood stage | 15 nM
COc1ccccc1-c1ccccc1C(=O)Nc1c(C)cccc1C(=O)O | resazurin | NF54 | 48 h, gametocyte | > 10000 nM
NCCCNc1nc2cc(Br)ccc2n1Cc1ccccc1 |  | NF54 | blood stage | 382 nM
Clc1ccc2c(N3CCN(CCCN4CCN(c5ccnc6cc(Cl)ccc56)CC4)CC3)ccnc2c1 |  |  | blood stage | 25.8 nM
O=C1C(O)=C([C@H]2CC[C@H](c3ccc(Cl)cc3)CC2)C(=O)c2ccccc21 |  | 3D7 | 72 h, blood stage | 0.4 nM
O[C@@H](c1cc(C(F)(F)F)nc2c(C(F)(F)F)cccc12)[C@H]1CCCCN1 | SYBR Green |  | blood stage | 17 nM
Clc1ccc2c(c1)nc(NCCN1CCOCC1)n2Cc1ccccc1 |  | NF54 | blood stage | 8520 nM
CO[C@H]1/C=C/O[C@@]2(C)Oc3c(C)c(O)c4c(O)c(c(/C=N/N5CCN(C)CC5)c(O)c4c3C2=O)NC(=O)/C(C)=C\C=C[C@H](C)[C@H](O)[C@@H](C)[C@@H](O)[C@@H](C)[C@H](OC(C)=O)[C@@H]1C | SYBR Green |  | blood stage | 7810 nM
FC(F)(F)c1ccc(CNCCNc2nc3cc(Cl)ccc3n2Cc2ccccc2)cc1 |  | NF54 | blood stage | 2780 nM
C[C@@]12CC[C@@H](O)[C@]3(C)C4=CC(=O)OCC4=C[C@@H](OC1=O)C23 (some centres unmarked) |  | D6 | 72 h, blood stage | 0.9 µg/mL
Clc1ccc2c(c1)nc(NCc1ccccn1)n2Cc1ccccc1 |  | NF54 | blood stage | > 10000 nM
O=C(O)c1ccccc1NC(=O)c1ccccc1-c1ccccc1 | resazurin | NF54 | 48 h, gametocyte | > 10000 nM
C[C@H]1[C@@H](O)O[C@@H]2O[C@@]3(C)CC[C@H]4[C@H](C)CC[C@@H]1[C@@]24OO3 |  | 3D7 | 72 h, blood stage | 5.8 nM
O=C(Nc1c(F)cccc1C(=O)O)c1ccc(-c2ccccc2)cc1 |  | NF54 | 48 h, blood stage | > 10000 nM
CCN(CC)CCCC(C)Nc1ccnc2cc(Cl)ccc12 (centres unmarked) |  | D6 | 72 h, blood stage | 0.016 µg/mL
Cc1cc(NC(=O)Nc2ccc3c(c2)OC(F)(F)O3)cc(C(F)(F)F)n1 |  | NF54 | blood stage | 290 nM
CCCCCCCCCCCCCC(O)CC(O)CO (centres unmarked) |  | D6 | blood stage | 28.2 µg/mL
NCCN(C(=O)c1ccc(Cl)cc1Cl)c1ccc(OCc2ccc(Cl)cc2)cc1 | SYBR Green |  | blood stage | 2810 nM

SMILES | assay | system | conditions | IC50
COc1cc(NC(C)CCCNC(=O)c2cccc(C(=O)NCCCC(C)Nc3cc(OC)cc4cccnc34)n2)c2ncccc2c1.Cl (centres unmarked) |  | D6 | blood stage | 2.2 µg/mL
Clc1ccc2c(c1)nc(NCCNCc1ccccc1)n2Cc1ccccc1 |  | NF54 | blood stage | 86 nM
CCN(CC)CCCC(C)Nc1ccnc2cc(Cl)ccc12 (centres unmarked) |  | D6 | blood stage | 0.016 µg/mL
CC1=C(C)C(c2ccc[nH]2)=NC1=Cc1ccc(CCCCCCCCCC(C)O)[nH]1 (centres unmarked) |  | D6 | blood stage | 1080 nM
CN1CCN(C2CCN(c3nccc4[nH]c(-c5cccc(C#N)c5)nc34)CC2)CC1 |  | NF54 | blood stage | < 100 nM
COC1=CC(c2ccc[nH]2)=NC1=Cc1ccc(CCCCCCCCCCCCO)[nH]1 |  | D6 | blood stage | 38 nM
O=C(Nc1cc(F)ccc1C(=O)O)c1ccc(-c2ccccc2)cc1 | resazurin | NF54 | 48 h, gametocyte | 105 nM
c1ccc(Cn2c(N3CCNCC3)nc3cc(-c4ccccc4)ccc32)cc1 |  | NF54 | blood stage | 6960 nM
COc1nc2ccc(Br)cc2cc1[C@@H](c1ccccc1)[C@@](O)(CCN(C)C)c1cccc2ccccc12 | SYBR Green |  | blood stage | 1090 nM
Brc1ccc2c(c1)nc(C1CCNCC1)n2Cc1ccccc1 |  | NF54 | blood stage | 28 nM
Oc1cccc(C(Nc2nccs2)c2ccc3cccnc3c2O)c1 (centres unmarked) | SYBR Green |  | blood stage | 1200 nM
COc1cc(C)c(-c2ccc(O)c3c2C[C@@H](C)N[C@@H]3C)c2cccc(O)c12 (single isomer, unassigned) | SYBR Green | NF54 | blood stage | 38.4 nM
C/C=C/C=C/C=C/c1c(O)cc(CC=C(C)C)c(O)c1C=O |  | W2 | 72 h, drug-resistant strain, blood stage | 1.1 µg/mL
C[C@@H]1CC[C@H]2[C@@H](C)C(=O)O[C@@H]3O[C@@]4(C)CC[C@@H]1[C@]32OO4 |  | D6 | 72 h, blood stage | 0.0047 µg/mL
CCN(CC)CCCC(C)Nc1ccnc2cc(Cl)ccc12 (centres unmarked) |  | 3D7 | 96 h, blood stage | 3 nM
CC(=O)Nc1ccc(-c2ccc3ncc4c(c3c2)n(-c2cccc(C(F)(F)F)c2)c(=O)n4C)cn1 | resazurin | 3D7 | gametocyte | < 100 nM
Cc1cc(NCCc2ccccc2)nc(N=C(N)Nc2ccc(Cl)cc2)n1 | SYBR Green |  | blood stage | 280 nM
C=CCCCCCCCCCCCC(O)CC(O)CO (centres unmarked) |  | D6 | blood stage | 29.7 µg/mL
c1ccc(Oc2ccc(-c3cc(C4CCOCC4)[nH]n3)cc2)cc1 | SYBR Green |  | blood stage | 70200 nM
Fc1cc(F)cc(-c2nc3c(N4CCC(CN5CCN(CC(F)(F)F)CC5)CC4)nccc3[nH]2)c1 |  | NF54 | blood stage | < 100 nM
